From ChEMBL document CHEMBL3763085, “Optimization of tetrahydronaphthalene inhibitors of Raf with selectivity over hERG” (Bioorg Med Chem Lett, 2016)

Experiments:
Type in all cases: ADME, organism-based
[1] = Oral bioavailability in Sprague-Dawley rat at 10 mg/kg; conditions: in vivo
Summary of the method: (§1)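 Male SD rats were dosed orally at 10 mg/kg in 10% 2-hydroxypropyl-beta-cyclodextrin.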

[2] = AUC in Sprague-Dawley rat at 10 mg/kg, po; conditions: in vivo; summary of the method: as §1
[3] = Volume of distribution at steady state in Sprague-Dawley rat at 1 mg/kg, iv; conditions: in vivo, read-out: Vdss
Summary of the method: (§2)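 Male SD rats received 1 mg/kg intravenously. The vehicle was 10% 2-hydroxypropyl-beta-cyclodextrin or ethanol/PEG400/N,N-dimethylacetamide/water 1:4:1:4 (by volume), depending on compound. Plasma clearance (L/h/kg) and steady-state volume of distribution (L/kg) were derived.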

[4] = Plasma clearance in Sprague-Dawley rat at 1 mg/kg, iv; summary of the method: as §2

Row | SMILES | bioavailability [1] | AUC [2] | Vd [3] | clearance [4]
1 | Cl.Cn1cc(-c2cc(C(=O)N[C@@H]3CCc4ccc(Oc5ccnc6c5CCC(=O)N6)cc4C3)cc(C(F)(F)F)c2)cn1 | 54% | 126 µM·h | 0.41 L/kg | 1.33 mL/min/kg
2 | CN(C)Cc1cc(C(=O)N[C@@H]2CCc3ccc(Oc4ccnc5c4CCC(=O)N5)cc3C2)cc(C(F)(F)F)c1.Cl.Cl | 100% | 98.6 µM·h | 0.75 L/kg | 3.83 mL/min/kg
